According to ChEMBL document CHEMBL1125448, “(Aminoalkoxy)chromones. Selective sigma receptor ligands” (J Med Chem, 1992):
pKi: −log10 of the molar value.

Target: T1, D(2) dopamine receptor (Rattus norvegicus, UniProt P61169)
Experiment: Affinity towards dopamine receptor D2 site was determined by competition studies using [3H]sulpiride in rat striatum.
Type: tissue-based
Outline: (§1)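 Competition binding values reported as mean ± SEM of triplicate determinations, with some entries from N = 3, 4, 6 or 7 determinations.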

T1 sequence (P61169 whole entry): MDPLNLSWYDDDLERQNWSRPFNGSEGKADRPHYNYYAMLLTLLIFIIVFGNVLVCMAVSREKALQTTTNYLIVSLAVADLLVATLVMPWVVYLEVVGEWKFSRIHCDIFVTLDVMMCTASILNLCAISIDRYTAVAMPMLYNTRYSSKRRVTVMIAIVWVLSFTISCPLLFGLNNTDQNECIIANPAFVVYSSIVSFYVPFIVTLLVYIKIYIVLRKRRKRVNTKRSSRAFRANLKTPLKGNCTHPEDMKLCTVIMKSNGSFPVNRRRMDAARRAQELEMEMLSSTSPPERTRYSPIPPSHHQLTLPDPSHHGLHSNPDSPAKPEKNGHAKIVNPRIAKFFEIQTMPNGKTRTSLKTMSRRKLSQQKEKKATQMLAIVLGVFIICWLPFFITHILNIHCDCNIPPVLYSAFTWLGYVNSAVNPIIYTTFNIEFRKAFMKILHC

Structure (SMILES) | pKi
CCOC(=O)C1CCN(CCCCCCOc2ccc3oc(-c4ccccc4)cc(=O)c3c2)CC1 | 5.55
O=c1cc(-c2ccccc2)oc2ccc(OCCCCCCN3CC=C(c4ccc(Cl)cc4)CC3)cc12 | 5.89
O=c1cc(-c2ccccc2)oc2ccc(OCCCCCCN3CCN(CCO)CC3)cc12 | 5.08
O=c1cc(-c2ccccc2Cl)oc2ccc(OCCCCCCN3CCC(O)CC3)cc12 | 5.39
Cc1c(-c2ccccc2)oc2ccc(OCCCCCCN3CCC(O)CC3)cc2c1=O | 5.57
O=c1cc(C2CCC2)oc2ccc(OCCCCCCN3CCC(O)CC3)cc12 | 4.85
O=C1NCN(c2ccccc2)C12CCN(CCCCCCOc1ccc3oc(-c4ccccc4)cc(=O)c3c1)CC2 | 6.74
COc1ccc(-c2cc(=O)c3cc(OCCCCCN4CCC(O)CC4)ccc3o2)cc1 | 5.38
O=c1cc(-c2ccccc2)oc2ccc(OCCCCCCN3CCN(c4ccccn4)CC3)cc12 | 5.52
CN(CCCCCCOc1ccc2oc(-c3ccccc3)cc(=O)c2c1)Cc1ccccc1 | 5.74
CCN(CC)CCCCCCOc1ccc2oc(-c3ccccc3)cc(=O)c2c1 | 5.44
COc1ccc(-c2cc(=O)c3cc(OCCCCCCN4CCC(O)CC4)ccc3o2)cc1 | 5.43
O=c1cc(-c2cccs2)oc2ccc(OCCCCCCN3CCC(O)CC3)cc12 | 5.40
COc1cccc(-c2cc(=O)c3cc(OCCCCCCN4CCC(O)CC4)ccc3o2)c1 | 5.02
COc1cccc(-c2cc(=O)c3cc(OCCCCCN4CCC(O)CC4)ccc3o2)c1 | 5.21
CN(C)CCCOc1ccc2oc(-c3ccccc3)cc(=O)c2c1 | 5.44
CN(CCO)CCCCCCOc1ccc2oc(-c3ccccc3)cc(=O)c2c1 | 5.35
O=c1cc(-c2ccc(F)cc2)oc2ccc(OCCCCCCN3CCC(O)CC3)cc12 | 5.42
O=c1cc(C2CCCCC2)oc2ccc(OCCCCCN3CCC(O)CC3)cc12 | 4.92

Structure (SMILES) | pKi
O=c1cc(-c2ccccc2)oc2ccc(OCCCCCCN3CCC(O)(c4ccc(Cl)cc4)CC3)cc12 | 6.00
O=c1cc(-c2ccccc2)oc2cccc(OCCCCCN3CCC(O)CC3)c12 | 5.29
O=c1cc(-c2cccc(F)c2)oc2ccc(OCCCCCCN3CCC(O)CC3)cc12 | 4.96
O=c1cc(-c2ccncc2)oc2ccc(OCCCCCCN3CCC(O)CC3)cc12 | 5.16
O=c1cc(-c2cccnc2)oc2ccc(OCCCCCCN3CCC(O)CC3)cc12 | 5.42
O=c1cc(-c2ccccc2)oc2ccc(OCCCCCCN3CCN(c4ccc(Cl)cc4)CC3)cc12 | 5.89
O=c1cc(-c2cccc(Cl)c2)oc2ccc(OCCCCCCN3CCC(O)CC3)cc12 | 5.19
O=c1cc(C2CCCC2)oc2ccc(OCCCCCCN3CCC(O)CC3)cc12 | 4.68
O=c1cc(-c2ccccc2)oc2ccc(OCCCCCCN3CCCCCC3)cc12 | 5.64
O=c1cc(-c2ccccc2)oc2cccc(OCCCCN3CCC(O)CC3)c12 | 5.02
O=c1cc(-c2ccccc2)oc2ccc(OCCCCCCN3CCC(n4c(O)nc5ccccc54)CC3)cc12 | 6.66
NCCCCCCOc1ccc2oc(-c3ccccc3)cc(=O)c2c1 | 5.09
O=c1cc(-c2ccccc2)oc2ccc(OCCCCCCN3CCOCC3)cc12 | 4.74
CCOC(=O)C1CCCN(CCCCCCOc2ccc3oc(-c4ccccc4)cc(=O)c3c2)C1 (stereo not given) | 6.15
O=c1cc(-c2ccccc2)oc2cccc(OCCCN3CCC(O)CC3)c12 | 5.08
O=c1cc(-c2ccc(Cl)cc2)oc2ccc(OCCCCCCN3CCC(O)CC3)cc12 | 4.96
Cc1c(-c2ccccc2)oc2ccc(OCCC/C=C/CN3CCC(O)CC3)cc2c1=O | 5.57
O=c1cc(-c2ccccc2)oc2cccc(OCCCCCCN3CCC(O)CC3)c12 | 5.21

Target: T1, D(2) dopamine receptor
Experiment: Affinity towards dopamine D2 site was determined by competition studies using [3H]sulpiride in rat striatum.
Type: tissue-based
Outline: as §1

Structure (SMILES) | pKi
O=c1cc(-c2ccccc2)oc2ccc(OCCCCCCN3CCCCC3)cc12 | 5.35

Target: T1, D(2) dopamine receptor
Experiment: Affinity towards dopamine receptor D2 was determined by competition studies using [3H]sulpiride in rat striatum.
Type: tissue-based
Outline: as §1

Structure (SMILES) | pKi
CN(C)CCCCCCCCCOc1ccc2oc(-c3ccccc3)cc(=O)c2c1 | 5.66
O=c1cc(-c2ccccc2)oc2ccc(OCCCCN3CCC(O)CC3)cc12 | 5.17
O=c1cc(C2CCCC2)oc2ccc(OCCCCCCN3CCCCC3)cc12 | 5.49
O=c1cc(-c2ccccc2)oc2ccc(OCCCCCCN3CCCC(O)C3)cc12 (stereo not given) | 5.26
O=c1cc(-c2ccccc2)oc2cccc(OCCCCCCCN3CCC(O)CC3)c12 | 5.62
O=c1cc(-c2ccccc2)oc2cc(OCCCCN3CCC(O)CC3)ccc12 | 6.00
CC1CCN(CCCCCCOc2ccc3oc(-c4ccccc4)cc(=O)c3c2)CC1 | 6.24
O=c1cc(C2CCCCC2)oc2ccc(OCCCCCCN3CCOCC3)cc12 | 4.85
CN(C)CCCCOc1ccc2oc(-c3ccccc3)cc(=O)c2c1 | 5.38
CN(C)CCCCCCCOc1ccc2oc(-c3ccccc3)cc(=O)c2c1 | 4.92
CN(C)CCOc1ccc2c(=O)cc(-c3ccccc3)oc2c1 | 4.89
CN(C)CCCCCCCCCCOc1ccc2oc(-c3ccccc3)cc(=O)c2c1 | 5.57
O=c1cc(-c2ccccc2)oc2cc(OCCCCCCCCN3CCC(O)CC3)ccc12 | 5.55
O=c1cc(-c2ccccc2)oc2ccc(OCCCCCCN3CCNCC3c3ncccn3)cc12 (stereo not given) | 5.89
CN(C)CCCCCOc1ccc2oc(-c3ccccc3)cc(=O)c2c1 | 5.09
O=c1cc(-c2ccccc2)oc2ccc(OCCCCCCCN3CCC(O)CC3)cc12 | 5.19
Cc1c(C2CCCCC2)oc2ccc(OCCCCCCN3CCC(O)CC3)cc2c1=O | 5.33
O=c1cc(-c2ccccc2)oc2ccc(OCCCCCCN3CCC(CCO)CC3)cc12 | 5.57
O=c1cc(-c2ccccc2)oc2c(OCCCCCCN3CCC(O)CC3)cccc12 | 6.03

Structure (SMILES) | pKi
O=c1cc(-c2cccnc2)oc2ccc(OCCCCCCN3CCCCC3)cc12 | 5.64
O=c1cc(-c2ccccc2)oc2ccc(OCCCCCCN3CCCC3)cc12 | 5.64
O=c1cc(-c2ccccc2)oc2cc(OCCCCCCN3CCC(O)CC3)ccc12 | 5.22
O=c1cc(-c2ccccc2)oc2ccc(OCCCN3CCC(O)CC3)cc12 | 5.47
O=c1cc(C2CCC2)oc2ccc(OCCCCCCN3CCCCC3)cc12 | 5.26
O=c1cc(-c2cccs2)oc2ccc(OCCCCCCN3CCCCC3)cc12 | 5.85
O=c1cc(-c2ccccc2)oc2cc(OCCCCCN3CCC(O)CC3)ccc12 | 5.23
O=c1cc(-c2ccccc2)oc2ccc(OCCCCCCN3CCC(O)CC3)cc12 | 5.43
CC(C)Cc1cc(=O)c2cc(OCCCCCN3CCC(O)CC3)ccc2o1 | 4.89
O=c1cc(-c2ccccc2)oc2ccc(OCCCCCCCCN3CCC(O)CC3)cc12 | 5.05
O=c1cc(-c2ccccc2Cl)oc2ccc(OCCCCCCN3CCCCC3)cc12 | 5.66
O=c1cc(-c2ccccc2)oc2cc(OCCCCCCCN3CCC(O)CC3)ccc12 | 5.40
O=c1cc(-c2ccccc2)oc2ccc(OCCCCCN3CCC(O)CC3)cc12 | 5.29
O=c1cc(-c2ccncc2)oc2ccc(OCCCCCCN3CCCCC3)cc12 | 5.74
O=c1cc(C2CCCCC2)oc2ccc(OCCCCCCN3CCCCC3)cc12 | 5.11
CN(C)CCCCCCCCOc1ccc2oc(-c3ccccc3)cc(=O)c2c1 | 5.55
COc1c(-c2ccccc2)oc2ccc(OCCCCCCN3CCC(O)CC3)cc2c1=O | 5.59
CN(C)CCOc1ccc2oc(-c3ccccc3)cc(=O)c2c1 | 5.35
